Data: ChEMBL document CHEMBL1139431, “Synthesis of both enantiomers of hydroxypipecolic acid derivatives equivalent to 5-azapyranuronic acids and evaluation of their inhibitory activities against glycosidases” (Bioorg Med Chem, 2008)
pIC50, pKi: −log10 of the molar value.

Legend:
[1] = species on record: Bos taurus; assay: Inhibition of bovine liver beta-glucuronidase at 1000 uM
How it was run: (§1)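 Enzyme from bovine liver, run at pH 5.0. A p-nitrophenyl glycoside substrate (2 mM) is used in a 1 mL reaction with an appropriate amount of enzyme. Termination is by 2 mL of 400 mM Na₂CO₃, with spectrophotometric detection of liberated p-nitrophenol at 400 nm.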

[2] = test system: Escherichia coli; assay: Inhibition of Escherichia coli beta-glucuronidase at 1000 uM
How it was run: (§2)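 E. coli β-glucuronidase assayed at pH 6.8 in a 1 mL mixture containing 2 mM p-nitrophenyl glycoside substrate and an appropriate amount of enzyme. The reaction is stopped with 2 mL of 400 mM Na₂CO₃, and released p-nitrophenol is read at 400 nm.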

[3] = Inhibition of bovine kidney beta-N-acetylglucosaminidase at 1000 uM; format: functional; settings: Bos taurus
How it was run: (§3)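 β-N-Acetylglucosaminidase from bovine kidney, pH 4.5. The substrate is a p-nitrophenyl glycoside at 2 mM, with an appropriate amount of enzyme in a 1 mL mixture. The reaction is quenched with 2 mL of 400 mM Na₂CO₃, and p-nitrophenol is measured at 400 nm.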

[4] = molecular target: T1, Alpha-N-acetylgalactosaminidase (Gallus gallus) (UniProt Q90744); assay: Inhibition of chicken liver alpha-N-acetylgalactosaminidase at 1000 uM
T1 sequence (whole entry): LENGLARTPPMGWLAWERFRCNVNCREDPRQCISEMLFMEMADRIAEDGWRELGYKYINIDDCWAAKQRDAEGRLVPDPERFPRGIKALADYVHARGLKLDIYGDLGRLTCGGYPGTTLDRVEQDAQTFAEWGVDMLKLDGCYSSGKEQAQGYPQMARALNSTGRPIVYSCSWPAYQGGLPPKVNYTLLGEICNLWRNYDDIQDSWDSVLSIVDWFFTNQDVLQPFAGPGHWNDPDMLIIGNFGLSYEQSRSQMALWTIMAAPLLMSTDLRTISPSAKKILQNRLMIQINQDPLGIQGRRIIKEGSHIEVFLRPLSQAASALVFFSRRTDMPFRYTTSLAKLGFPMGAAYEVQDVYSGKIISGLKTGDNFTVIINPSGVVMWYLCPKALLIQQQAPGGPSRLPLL
How it was run: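 Chicken liver α-N-acetylgalactosaminidase at pH 4.0. The reaction (1 mL) holds 2 mM p-nitrophenyl glycoside and an appropriate amount of enzyme. It is stopped by 2 mL of 400 mM Na₂CO₃, and p-nitrophenol release is quantified at 400 nm.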

[5] = test system: Beta-hexosaminidase (Homo sapiens); assay: Inhibition of human Placental beta-N-acetylglucosaminidase at 1000 uM
[6] = Inhibition of bovine liver beta-glucuronidase; parameters: species or system Bos taurus; how it was run: as §1
[7] = Inhibition of Escherichia coli beta-glucuronidase; how it was run: as §2
[8] = Inhibition of bovine kidney beta-N-acetylglucosaminidase; parameters: species or system Bos taurus; how it was run: as §3
[9] = molecular target: Beta-hexosaminidase (Homo sapiens); assay: Inhibition of human Placental beta-N-acetylglucosaminidase

| Compound | inhibition [1] | inhibition [2] | inhibition [4] | inhibition [5] | pIC50 [6] | pIC50 [7] | pIC50 [8] | pIC50 [9] | inhibition at 1000 µM [3] | pKi [7] |
| --- | --- | --- | --- | --- | --- | --- | --- | --- | --- | --- |
| O=C(O)[C@@H]1NC[C@H](O)[C@H](O)[C@H]1O | 12% | 2.6% | 4.4% | 39% | – | – | – | – | 18% | – |
| O=C(O)[C@@H]1NC[C@@H](O)[C@@H](O)[C@H]1O | 3.1% | 1.3% | 8.2% | 26% | – | – | – | – | 10% | – |
| O=C(O)[C@H]1NC[C@@H](O)[C@@H](O)[C@@H]1O | 14% | 1% | 3.8% | 28% | – | – | – | – | 0.5% | – |
| O=C(O)[C@H]1NC[C@H](O)[C@@H](O)[C@@H]1O | 95% | 72% | 0.2% | 43% | 4.15 | 3.67 | – | – | 13% | 3.40 |
| O=C(O)[C@H]1NC[C@@H](O)[C@H](O)[C@@H]1O | 20% | 1.1% | 11% | 42% | – | – | – | – | 17% | – |
| O=C(O)[C@H]1NC[C@H](O)[C@H](O)[C@H]1O | 8.8% | 2.3% | 21% | 7.6% | – | – | – | – | 5.5% | – |
| O=C(O)[C@@H]1NC[C@@H](O)[C@@H](O)[C@@H]1O | 9.4% | 1.2% | 7.2% | 2.1% | – | – | – | – | 1.7% | – |
| O=C(O)[C@H]1NC[C@@H](O)[C@H](O)[C@H]1O | 17.5% | 2.6% | 4.2% | 6.3% | – | – | – | – | 4.8% | – |
| O=C(O)[C@@H]1NC[C@@H](O)[C@H](O)[C@H]1O | 2.7% | 5.4% | 1.3% | 50% | – | – | – | – | 11% | – |

More lines, main results first:

| inhibition [1] | inhibition [2] | inhibition [4] | inhibition [5] | pIC50 [6] | pIC50 [7] | pIC50 [8] | pIC50 [9] | Compound | inhibition at 1000 µM [3] | pKi [7] |
| --- | --- | --- | --- | --- | --- | --- | --- | --- | --- | --- |
| 0.18% | 24% | 2.5% | 30% | – | – | – | – | O=C(O)[C@H]1NCCC[C@H]1O | 20% | – |
| 15% | 23% | 3.2% | 46% | – | – | – | – | O=C(O)[C@@H]1NCCC[C@@H]1O | 47% | – |
| 0.89% | 31% | 5.2% | 36% | – | – | – | – | O=C(O)[C@H]1NCCC[C@@H]1O | 38% | – |
| 2.1% | 0.6% | 4.5% | 26% | – | – | – | – | O=C(O)[C@H]1NC[C@H](O)[C@H](O)[C@@H]1O | 14% | – |
| 87% | 21% | 31% | 2.6% | 4.07 | – | – | – | O=C(O)[C@H]1NC[C@H](O)[C@@H](O)[C@H]1O | 1.9% | – |
| 0.62% | 20% | 1.3% | 25% | – | – | – | – | O=C(O)[C@@H]1NCCC[C@H]1O | 32% | – |
| 15.8% | 4.2% | 3.4% | 5.4% | – | – | – | – | O=C(O)[C@@H]1NC[C@H](O)[C@@H](O)[C@@H]1O | 4.4% | – |
| 7.1% | 6.3% | 10% | 0.8% | – | – | – | – | O=C(O)[C@@H]1NC[C@@H](O)[C@H](O)[C@@H]1O | 0.5% | – |
| 19% | 2% | 25% | 60% | – | – | 3.14 | 3.12 | O=C(O)[C@H]1NCC=C[C@@H]1O | 58% | – |
| 8.6% | 3.3% | 0.2% | 17% | – | – | – | – | O=C(O)[C@H]1NCC=C[C@H]1O | 7.3% | – |
| 10% | 0.9% | 1.3% | 14% | – | – | – | – | O=C(O)[C@@H]1NCC=C[C@@H]1O | 0.8% | – |
| 0.2% | 0.9% | 3.2% | 14% | – | – | – | – | O=C(O)[C@@H]1NCC=C[C@H]1O | 15% | – |
| 6.8% | 5.2% | 4% | 42% | – | – | – | – | O=C(O)[C@@H]1NC[C@H](O)[C@@H](O)[C@H]1O | 27% | – |
